Measured values published in ChEMBL document CHEMBL4428115, “Molecular docking studies, biological and toxicity evaluation of dihydroisoquinoline derivatives as potential anticancer agents” (Bioorg Med Chem, 2016).
The source made the active and inactive calls. The rule behind the calls is not given here.

How the values were obtained:
[1] = tested on: HL60/MX2; experiment: Antiproliferative activity against human HL60/MX2 cells after 72 hrs by MTT assay; type: functional, cell-based; conditions: HL60/MX2, 72 h
Summary of the method: (§1)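 Leukemia cells seeded at 1 × 10^4 per well 24 h before adding compounds (0.01–1000 µg/mL from DMSO stock), exposed 72 h. MTT (5 mg/mL stock) added for 4 h, then DMF/SDS lysis mixture; absorbance at 570 nm read after 24 h. Triplicates per experiment, 3–5 repeats; IC50 calculated per experiment, reported as mean ± SD.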

[2] = tested on: HL-60; experiment: Antiproliferative activity against human HL60 cells after 72 hrs by MTT assay; type: functional, cell-based; conditions: HL-60, 72 h; summary of the method: as §1
[3] = tested on: BALB/3T3; experiment: Antiproliferative activity against mouse BALB/3T3 cells after 72 hrs by SRB assay; type: cell-based; conditions: BALB/3T3, 72 h
Summary of the method: (§2)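 Adherent cells plated at 1 × 10^4 per well 24 h before treatment, then exposed 72 h to compounds diluted from 20 mg/mL DMSO stock (0.01–1000 µg/mL). Fixed in cold 50% TCA at 4°C for 1 h, stained with 0.4% sulforhodamine B, bound dye extracted with 10 mM Tris, OD at 540 nm. Triplicates, 3–5 experiments; IC50 per experiment, mean ± SD.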

[4] = Antiproliferative activity against HLMEC after 72 hrs by SRB assay; set-up: species or system Homo sapiens; summary of the method: as §2
[5] = tested on: MCF7; experiment: Antiproliferative activity against human MCF7 cells after 72 hrs by SRB assay; type: functional, cell-based; conditions: MCF7, 72 h; summary of the method: as §2
[6] = tested on: MCF10; experiment: Antiproliferative activity against human MCF10 cells after 72 hrs by SRB assay; type: cell-based; conditions: MCF10, 72 h; summary of the method: as §2
[7] = Antiproliferative activity against human LoVo/DX cells at 290 uM; type: functional; conditions: read-out: GI
[8] = tested on: MCF7; experiment: Antiproliferative activity against human MCF7 cells at 290 uM after 72 hrs by SRB assay; type: functional
Summary of the method: (§3)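 SRB test of adherent cells after 72 h exposure at the highest concentration, 100 µg/ml (290 µM). Cells plated at 1 × 10^4 per well 24 h before treatment; TCA fixation, 0.4% SRB staining, OD 540 nm. Result expressed as % inhibition of proliferation.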

[9] = (§4) Antiproliferative activity against human MCF10 cells at 290 uM after 72 hrs by SRB assay; type: cell-based; conditions: MCF10 cells, read-out: GI; summary of the method: as §3
[10] = tested on: LoVo; experiment: Antiproliferative activity against human LoVo cells at 290 uM; type: functional; conditions: read-out: GI
[11] = tested on: A549; experiment: Antiproliferative activity against human A549 cells at 290 uM; type: functional; conditions: read-out: GI
[12] = (§5) Antiproliferative activity against mouse BALB/3T3 cells at 290 uM after 72 hrs by SRB assay; type: cell-based; conditions: BALB/3T3 cells, read-out: GI; summary of the method: as §3
[13] = tested on: HL-60; experiment: Antiproliferative activity against human HL60 cells at 290 uM after 72 hrs by MTT assay; type: functional, cell-based
Summary of the method: (§6)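 MTT read-out in leukemia cells exposed 72 h to the highest concentration, 100 µg/ml (290 µM), expressed as % proliferation inhibition. Cells seeded at 1 × 10^4 per well 24 h beforehand; MTT for 4 h, DMF/SDS lysis, 570 nm.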

[14] = tested on: HL60/MX2; experiment: Antiproliferative activity against human HL60/MX2 cells at 290 uM after 72 hrs by MTT assay; type: functional, cell-based; summary of the method: as §6
[15] = tested on: BALB/3T3; experiment: as §5; type: cell-based; conditions: balb/3t3, 72 h, 290 µM; summary of the method: as §3
[16] = tested on: MCF10; experiment: as §4; type: cell-based; conditions: mcf10, 72 h, 290 µM; summary of the method: as §3
[17] = Antiproliferative activity against HLMEC at 290 uM after 72 hrs by SRB assay; conditions: human; summary of the method: as §3

| IC50 [5] [µM] | SMILES | IC50 [3] [µM] | IC50 [4] [µM] | IC50 [6] [µM] | growth inhibition (GI) [13] | growth inhibition (GI) [14] | Activity [15] | growth inhibition (GI) [8] | also measured |
| --- | --- | --- | --- | --- | --- | --- | --- | --- | --- |
| 84.7 | O=C(O)C1Cc2cc(O)c(O)c(O)c2C=N1 (stereo not given) | 235 | 150 | 249 | – | – | – | – | IC50 [1]: 149 µM; IC50 [2]: 124 µM |
| 150 | CC(C)C[C@H](NC(=O)[C@@H](O)[C@H](N)Cc1ccccc1)C(=O)O [UBENIMEX] | – | – | – | – | – | – | – | inhibition of growth at 290 µM [7]: 26.9%; inhibition of growth at 290 µM ([8]; MCF7, 72 h, read-out: GI): 63.8%; inhibition at 72 h, 290 µM [9]: 26.9%; inhibition of growth at 290 µM [10]: 54.8%; inhibition of growth at 290 µM [11]: 48%; inhibition at 72 h, 290 µM [12]: 37.7% |
| 1200 | C[C@@]1(C(=O)O)Cc2cc(O)c(O)cc2C2C(Cl)C(=O)N21 (stereo not given in full) | 1960 | 1140 | 1960 | inactive | inactive | – | – | – |
| 1700 | O=C(O)C1CCc2cc(O)c(O)cc2C=N1 (stereo not given) | – | 1590 | 3330 | inactive | inactive | Non-Toxic | – | – |
| – | O=C(O)C1Cc2cc(O)cc(O)c2C=N1 (stereo not given) | – | – | – | inactive | inactive | Non-Toxic | inactive | Activity [16]: Non-Toxic; Activity [17]: Non-Toxic |
| 342 | O=C(O)C1Cc2cc(O)c(O)c(I)c2C=N1 (stereo not given) | – | 307 | 897 | inactive | inactive | Non-Toxic | – | – |
| 1240 | O=C(O)C1Cc2cc(O)c(O)cc2C=N1 (stereo not given) | 1830 | 1550 | – | inactive | inactive | – | – | – |
| 734 | COc1cc2c(cc1OC)CCC(C(=O)OCc1ccccc1)(C(=O)OCc1ccccc1)N=C2 | 929 | 657 | – | inactive | – | – | – | – |
| 660 | O=C(O)C1Cc2c(O)c(O)cc(Br)c2C=N1 (stereo not given) | 1260 | 562 | 1440 | – | – | – | – | IC50 [1]: 247 µM; IC50 [2]: 104 µM |
| – | O=C(O)C1Cc2cc(O)c(Br)c(O)c2C=N1 (stereo not given) | – | – | – | inactive | inactive | Non-Toxic | inactive | Activity [16]: Non-Toxic; Activity [17]: Non-Toxic |
| – | O=C(O)C1Cc2cc(O)c(I)cc2C=N1 (stereo not given) | – | – | – | inactive | inactive | Non-Toxic | inactive | Activity [16]: Non-Toxic; Activity [17]: Non-Toxic |
| – | CCOC(=O)C(Cc1cc(OCc2ccccc2)cc(OCc2ccccc2)c1)(NC=O)C(=O)OCC | 68.6 | 46.5 | – | inactive | inactive | – | inactive | – |
| 224 | O=C(O)C1Cc2cc(O)c(O)c(Br)c2C=N1 (stereo not given) | 183 | 126 | 904 | – | inactive | – | – | IC50 [2]: 156 µM |
